Results published in ChEMBL document CHEMBL3877283, “Antitubercular activity of 1,2,3-triazolyl fatty acid derivatives” (Eur J Med Chem, 2017).
≈ marks a conversion by molar mass, not a printed value.

Tests used:
Assay type in all cases: functional
[1] = test system: Mycobacterium tuberculosis; test: Antimycobacterial activity against isoniazid resistant Mycobacterium tuberculosis isolate 277b measured after 5 days by MTT dye based two-fold microdilution method; conditions: 120 h
Procedure, shortened: (§1)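 Two-fold serial dilution in 96-well plates in Middlebrook 7H9 with 10% ADS and 1% glycerol (7H9-ADS-G). DMSO stocks were diluted to a top concentration of 100 μg/mL and down to 0.8 μg/mL, run in duplicate. Wells received mid-log bacilli in 7H9-ADS-G, incubated 5 days at 37 °C, then MTT for 24 h. MIC is the lowest concentration blocking yellow-to-purple change. Rifampicin was the control.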

[2] = test system: Mycobacterium tuberculosis; test: Antimycobacterial activity against isoniazid resistant Mycobacterium tuberculosis isolate 620 measured after 5 days by MTT dye based two-fold microdilution method; conditions: isolate 620, 120 h; procedure, shortened: as §1
[3] = test system: Mycobacterium tuberculosis; test: Antimycobacterial activity against rifampicin/isoniazid/pyrazinamide resistant Mycobacterium tuberculosis isolate 501 measured after 5 days by MTT dye based two-fold microdilution method; conditions: isolate 501, 120 h; procedure, shortened: as §1
[4] = test system: Mycobacterium tuberculosis; test: Antimycobacterial activity against isoniazid/streptomycin resistant Mycobacterium tuberculosis isolate 780 measured after 5 days by MTT dye based two-fold microdilution method; conditions: isolate 780, 120 h; procedure, shortened: as §1
[5] = test system: Mycobacterium tuberculosis; test: Antimycobacterial activity against isoniazid/streptomycin resistant Mycobacterium tuberculosis isolate 914 measured after 5 days by MTT dye based two-fold microdilution method; conditions: isolate 914, 120 h; procedure, shortened: as §1
[6] = test system: Mycobacterium tuberculosis; test: Antimycobacterial activity against isoniazid/streptomycin resistant Mycobacterium tuberculosis isolate 396 measured after 5 days by MTT dye based two-fold microdilution method; conditions: isolate 396, 120 h; procedure, shortened: as §1
[7] = test system: Mycobacterium tuberculosis; test: Antimycobacterial activity against rifampicin-resistant Mycobacterium tuberculosis isolate 300 measured after 5 days by MTT dye based two-fold microdilution method; conditions: isolate 300, 120 h; procedure, shortened: as §1
[8] = test system: Mycobacterium tuberculosis; test: Antimycobacterial activity against rifampicin-resistant Mycobacterium tuberculosis isolate 958 measured after 5 days by MTT dye based two-fold microdilution method; conditions: isolate 958, 120 h; procedure, shortened: as §1
[9] = test system: Mycobacterium tuberculosis; test: Antimycobacterial activity against rifampicin-resistant Mycobacterium tuberculosis isolate 277 measured after 5 days by MTT dye based two-fold microdilution method; conditions: isolate 277, 120 h; procedure, shortened: as §1
[10] = test system: Mycobacterium tuberculosis; test: Antimycobacterial activity against isoniazid/streptomycin resistant Mycobacterium tuberculosis isolate 681 measured after 5 days by MTT dye based two-fold microdilution method; conditions: isolate 681, 120 h; procedure, shortened: as §1
[11] = test system: Mycobacterium tuberculosis; test: Antimycobacterial activity against rifampicin/isoniazid/pyrazinamide resistant Mycobacterium tuberculosis isolate 122 measured after 5 days by MTT dye based two-fold microdilution method; conditions: isolate 122, 120 h; procedure, shortened: as §1
[12] = test system: Mycobacterium tuberculosis; test: Antimycobacterial activity against rifampicin-resistant Mycobacterium tuberculosis isolate 925 measured after 5 days by MTT dye based two-fold microdilution method; conditions: isolate 925, 120 h; procedure, shortened: as §1
[13] = test system: Mycobacterium tuberculosis; test: Antimycobacterial activity against rifampicin/streptomycin resistant Mycobacterium tuberculosis isolate 675 measured after 5 days by MTT dye based two-fold microdilution method; conditions: isolate 675, 120 h; procedure, shortened: as §1
[14] = test system: Mycobacterium tuberculosis; test: Antimycobacterial activity against rifampicin-resistant Mycobacterium tuberculosis isolate 110 measured after 5 days by MTT dye based two-fold microdilution method; conditions: isolate 110, 120 h; procedure, shortened: as §1

Work on `CCCCCCCCc1cn(CC(=O)OCC)nn1` yielded an MIC [1] of 1.9 µM (≈ 0.508 µg/mL), an MIC [2] of 1.9 µM (≈ 0.508 µg/mL) and an MIC [3] of 3.7 µM (≈ 0.989 µg/mL). The MIC [4] was 1.9 µM (≈ 0.508 µg/mL), the MIC [5] was 1.9 µM (≈ 0.508 µg/mL) and the MIC [6] was 1.9 µM (≈ 0.508 µg/mL). The MIC [7] was 1.9 µM (≈ 0.508 µg/mL), the MIC [8] was 1.9 µM (≈ 0.508 µg/mL) and the MIC [9] was 1.9 µM (≈ 0.508 µg/mL). It also gave an MIC [10] of 1.9 µM (≈ 0.508 µg/mL), an MIC [11] of 0.9 µM (≈ 0.241 µg/mL) and an MIC [12] of 1.9 µM (≈ 0.508 µg/mL). The MIC [13] was 1.9 µM (≈ 0.508 µg/mL) and the MIC [14] was 1.9 µM (≈ 0.508 µg/mL).
